According to ChEMBL document CHEMBL1155362, “Synthesis, characterization and derivatization of some novel types of mono- and bis-imidazolidineiminothiones and imidazolidineiminodithiones with antitumor, antiviral, antibacterial and antifungal activities--part I” (Eur J Med Chem, 2009):
Converted amounts (≈) assume the structure as drawn. The source made the active and inactive calls. The calls are words filed in the database; no cut-off is given here.

Experiments:
[1] = system: Bacillus subtilis; assay: Antibacterial activity against Bacillus subtilis NCIB 3610 at 5 mg/ml by agar disk diffusion assay; assay type: functional; conditions: for zone of inhibition at 5000 µg/mL: Bacillus subtilis, NCIB 3610, read-out: DIZ
[2] = system: Hepatovirus A; assay: Antiviral activity against Hepatitis A virus infected african green monkey Vero cells at 10^-4 dilution of 5 mg/ml by plaque formation assay; assay type: functional
In short: (§1)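 Compound dilutions prepared from a 5 mg/mL DMSO stock, using the maximum non-toxic dilution for Vero cells over 3 days; 0.1 mL virus (10³) mixed with 0.1 mL compound for 1 h at room temperature; mixture inoculated onto washed Vero monolayers in 12-well plates and adsorbed at 37 °C; 2× MEM/agarose overlay applied; read-out % reduction in plaque count versus untreated virus control.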

[3] = system: Candida albicans; assay: Antifungal activity against Candida albicans IMRU 3669 at 2.5 mg/ml by agar disk diffusion assay; assay type: functional; conditions: read-out: DIZ
In short: (§2)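 Fungi maintained on Czapek's Dox agar; agar well diffusion with 1 cm wells and […] of each concentration (1, 2.5, 5 mg/mL) in DMF; inhibition zone diameter measured.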

[4] = system: Coxsackievirus B4; assay: Antiviral activity against Coxsackievirus B4 infected african green monkey Vero cells at 10^-4 dilution of 5 mg/ml by plaque formation assay; assay type: functional, organism-based; in short: as §1
[5] = system: Aspergillus niger; assay: Antifungal activity against Aspergillus niger Ferm-BAM C-21 at 5 mg/ml by agar disk diffusion assay; assay type: functional; conditions: read-out: DIZ; in short: as §2
[6] = system: Escherichia coli; assay: Antibacterial activity against Escherichia coli NCTC 10416 at 5 mg/ml by agar disk diffusion assay; assay type: functional; conditions: read-out: DIZ
[7] = system: Salmonella typhi; assay: Antibacterial activity against Salmonella typhi NCIMB 9331 at 5 mg/ml by agar disk diffusion assay; assay type: functional, Salmonella enterica subsp. enterica serovar Typhi; conditions: Salmonella enterica, read-out: DIZ
[8] = system: Bacillus subtilis; assay: Antibacterial activity against Bacillus subtilis NCTC 1040 at 5 mg/ml by agar disk diffusion assay; assay type: functional; conditions: read-out: DIZ
[9] = system: Pseudomonas aeruginosa; assay: Antibacterial activity against Pseudomonas aeruginosa NCIB 9016 at 2.5 mg/ml by agar disk diffusion assay; assay type: functional; conditions: for zone of inhibition at 2500 µg/mL: Pseudomonas aeruginosa, NCIB 9016, read-out: DIZ
[10] = system: Staphylococcus aureus; assay: Antibacterial activity against Staphylococcus aureus NCTC 7447 at 5 mg/ml by agar disk diffusion assay; assay type: functional; conditions: read-out: DIZ
[11] = system: Bacillus subtilis; assay: Antibacterial activity against Bacillus subtilis NCIB 3610 at 1 mg/ml by agar disk diffusion assay; assay type: functional; conditions: for zone of inhibition at 1000 µg/mL: Bacillus subtilis, NCIB 3610, read-out: DIZ
[12] = system: Aspergillus niger; assay: Antifungal activity against Aspergillus niger IMI 31726 at 5 mg/ml by agar disk diffusion assay; assay type: functional; conditions: read-out: DIZ
[13] = system: Candida albicans; assay: Antifungal activity against Candida albicans IMRU 3669 at 5 mg/ml by agar disk diffusion assay; assay type: functional; conditions: for zone of inhibition at 5000 µg/mL: Candida albicans, IMRU 3669, read-out: DIZ; in short: as §2
[14] = system: Pseudomonas aeruginosa; assay: Antibacterial activity against Pseudomonas aeruginosa NCIB 9016 at 5 mg/ml by agar disk diffusion assay; assay type: functional; conditions: Pseudomonas aeruginosa, NCIB 9016; read-out: DIZ
[15] = system: Bacillus subtilis; assay: Antibacterial activity against Bacillus subtilis NCIB 3610 at 2.5 mg/ml by agar disk diffusion assay; assay type: functional; conditions: for zone of inhibition at 2500 µg/mL: Bacillus subtilis, NCIB 3610, read-out: DIZ
[16] = system: Human alphaherpesvirus 1; assay: Antiviral activity against HSV1 infected african green monkey Vero cells at 10^-4 dilution of 5 mg/ml by plaque formation assay; assay type: functional; in short: as §1
[17] = system: Pseudomonas aeruginosa; assay: Antibacterial activity against Pseudomonas aeruginosa NCIB 9016 at 1 mg/ml by agar disk diffusion assay; assay type: functional; conditions: for zone of inhibition at 1000 µg/mL: Pseudomonas aeruginosa, NCIB 9016, read-out: DIZ
[18] = system: Aspergillus niger; assay: Antifungal activity against Aspergillus niger Ferm-BAM C-21 at 2.5 mg/ml by agar disk diffusion assay; assay type: functional; conditions: read-out: DIZ; in short: as §2
[19] = system: Bacillus subtilis; assay: Antimicrobial activity against Bacillus subtilis NCTC 1040 by macrotube dilution assay; assay type: functional
[20] = system: Salmonella typhi; assay: Antimicrobial activity against Salmonella typhi NCIMB 9331 by macrotube dilution assay; assay type: functional, Salmonella enterica subsp. enterica serovar Typhi; conditions: Salmonella enterica
[21] = system: Candida albicans; assay: Antifungal activity against Candida albicans IMRU 3669 at 1 mg/ml by agar disk diffusion assay; assay type: functional; conditions: read-out: DIZ; in short: as §2
[22] = system: Candida albicans; assay: Antifungal activity against Candida albicans IMRU 3669 by macrotube dilution assay; assay type: functional
In short: (§3)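 Macrotube twofold dilution per NCCLS/CLSI guidelines for fungi; 2 mg compound in 2.0 mL DMF, serially diluted across 14 tubes of Czapek's Dox medium, with a control tube; inoculum added to halve the concentration; 30 °C for 72 h; MIC is the lowest concentration without visible growth.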

[23] = system: Klebsiella pneumoniae; assay: Antimicrobial activity against Klebsiella pneumoniae NCIMB 9111 by macrotube dilution assay; assay type: functional
[24] = system: Aspergillus niger; assay: Antifungal activity against Aspergillus niger Ferm-BAM C-21 by macrotube dilution assay; assay type: functional; in short: as §3
[25] = system: Staphylococcus aureus; assay: Antimicrobial activity against Staphylococcus aureus NCTC 7447 by macrotube dilution assay; assay type: functional
[26] = Antitumor activity against mouse EAC cells assessed as inhibition of cell viability at 100 ug/ml after 2 hrs by trypan blue exclusion assay; assay type: functional; conditions: Ehrlich
In short: (§4)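 EAC cells aspirated from ascitic fluid of inoculated mice and diluted in saline; 0.1 mL cell suspension, 0.8 mL RPMI 1640 and 0.1 mL compound (25, 50 or 100) incubated 2 h at 37 °C; non-viable cells counted by trypan blue exclusion; % non-viable = dead/total × 100.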

[27] = system: HeLa; assay: Cytotoxicity against human HeLa cells assessed as surviving fraction after 48 hrs by SRB assay; assay type: functional, cell-based; conditions: hela
In short: (§5)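 Cells seeded at 10⁴ cells/well and left 24 h to attach, then exposed to […] in triplicate wells per dose. Incubation 48 h, 37 °C, 5% CO₂. Cells fixed and stained with sulforhodamine B, excess dye removed with acetic acid, bound dye taken up in Tris EDTA and read on an ELISA reader. Surviving fraction plotted against concentration.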

[28] = Antitumor activity against mouse EAC cells assessed as inhibition of cell viability at 50 ug/ml after 2 hrs by trypan blue exclusion assay; assay type: functional; conditions: Ehrlich; in short: as §4
[29] = Antitumor activity against mouse EAC cells assessed as inhibition of cell viability at 25 ug/ml after 2 hrs by trypan blue exclusion assay; assay type: functional; conditions: Ehrlich; in short: as §4
[30] = system: MCF7; assay: Cytotoxicity against human MCF7 cells assessed as surviving fraction after 48 hrs by SRB assay; assay type: functional, cell-based; conditions: mcf7; in short: as §5
[31] = system: HCT-116; assay: Cytotoxicity against human HCT116 cells assessed as surviving fraction after 48 hrs by SRB assay; assay type: functional, cell-based; conditions: hct-116; in short: as §5
[32] = system: HepG2; assay: Cytotoxicity against human HepG2 cells assessed as surviving fraction after 48 hrs by SRB assay; assay type: functional, cell-based; conditions: Homo sapiens, HepG2, 48 h; read-out: IC50; in short: as §5

N=C1C(=S)N(c2ccc(Cl)c(Cl)c2)C(=O)N1c1ccc(Cl)cc1
zone of inhibition at 5000 µg/mL [1]: 14 mm | Activity [2]: inactive | zone of inhibition at 2500 µg/mL [3]: 13 mm | Activity [4]: inactive | zone of inhibition at 5000 µg/mL [5]: 17 mm | zone of inhibition at 5000 µg/mL [6]: 19 mm | zone of inhibition at 5000 µg/mL [7]: 17 mm | zone of inhibition at 5000 µg/mL [8]: 16 mm | zone of inhibition at 2500 µg/mL [9]: 16 mm | zone of inhibition at 5000 µg/mL [10]: 16 mm | zone of inhibition at 1000 µg/mL [11]: 13 mm | zone of inhibition at 5000 µg/mL [12]: 21 mm | diameter of the inhibition zone (DIZ) [13]: 14 mm | zone of inhibition at 5000 µg/mL [13]: 17 mm | zone of inhibition at 5000 µg/mL [14]: 18 mm | zone of inhibition at 2500 µg/mL [15]: 13 mm | Activity [16]: inactive | zone of inhibition at 1000 µg/mL [17]: 15 mm | zone of inhibition at 2500 µg/mL [18]: 15 mm

N=C1C(=S)N(c2ccc(I)cc2)C(=O)N1c1cc(Cl)c(Cl)cc1Cl
Activity [2]: 40% | Activity [4]: inactive | zone of inhibition at 5000 µg/mL [6]: 16.5 mm | zone of inhibition at 5000 µg/mL [7]: 17 mm | zone of inhibition at 5000 µg/mL [8]: 17 mm | zone of inhibition at 5000 µg/mL [10]: 18 mm | zone of inhibition at 5000 µg/mL [12]: 20 mm | zone of inhibition at 5000 µg/mL [13]: 17 mm | Activity [16]: inactive

N=C1C(=S)N(c2ccc(Cl)cc2)C(=O)N1c1cccc2ccccc12
zone of inhibition at 5000 µg/mL [1]: 19 mm | zone of inhibition at 2500 µg/mL [3]: 12 mm | zone of inhibition at 5000 µg/mL [5]: 12 mm | zone of inhibition at 2500 µg/mL [9]: 16 mm | zone of inhibition at 1000 µg/mL [11]: 17 mm | zone of inhibition at 5000 µg/mL [13]: 14 mm | zone of inhibition at 5000 µg/mL [14]: 18 mm | zone of inhibition at 2500 µg/mL [15]: 18 mm | zone of inhibition at 1000 µg/mL [17]: 15 mm

O=C1N(c2ccc(Cl)cc2)CC(=S)N1c1ccc(Cl)c(Cl)c1
zone of inhibition at 5000 µg/mL [1]: 20 mm | MIC [19]: 1.95 µg/mL (≈ 5.25 µM) | MIC [20]: 0.49 µg/mL (≈ 1.32 µM) | zone of inhibition at 1000 µg/mL [21]: 25 mm | MIC [22]: 0.97 µg/mL (≈ 2.61 µM) | MIC [23]: 3.9 µg/mL (≈ 10.5 µM) | zone of inhibition at 2500 µg/mL [9]: 32 mm | zone of inhibition at 1000 µg/mL [11]: 19 mm | zone of inhibition at 5000 µg/mL [13]: 32 mm | zone of inhibition at 5000 µg/mL [14]: 37 mm | zone of inhibition at 2500 µg/mL [15]: 20 mm | MIC [24]: 31.3 µg/mL (≈ 84.2 µM) | zone of inhibition at 1000 µg/mL [17]: 29 mm | MIC [25]: 15.6 µg/mL (≈ 42 µM)

NNc1nnc2c(n1)n(-c1ccc(Cl)cc1)c(=O)n2-c1ccc(Cl)cc1
inhibition at 100 µg/mL [26]: 100% | IC50 [27]: Not Active | inhibition at 50 µg/mL [28]: 100% | inhibition at 25 µg/mL [29]: 95% | IC50 [30]: Not Active | IC50 [31]: Not Active | IC50 [32]: 1.54 µg/mL (≈ 3.97 µM)

N=C1C(=S)N(c2ccc(Br)cc2)C(=O)N1c1ccc2c(c1)Cc1ccccc1-2
Activity [2]: inactive | Activity [4]: inactive | zone of inhibition at 5000 µg/mL [6]: 14 mm | zone of inhibition at 5000 µg/mL [7]: 16 mm | zone of inhibition at 5000 µg/mL [8]: 13 mm | zone of inhibition at 5000 µg/mL [13]: 13 mm | Activity [16]: inactive

CCN(CC)CC.N#CC(=S)Nc1ccc(Cl)c(Cl)c1
diameter of the inhibition zone (DIZ) [1]: 17 mm | diameter of the inhibition zone (DIZ) [9]: 16 mm | diameter of the inhibition zone (DIZ) [11]: 15 mm | diameter of the inhibition zone (DIZ) [15]: 16 mm | diameter of the inhibition zone (DIZ) [17]: 13 mm

N#CC(=S)Nc1ccc(Cl)c(Cl)c1
zone of inhibition at 5000 µg/mL [14]: 19 mm
